We go through one molecule from ChEMBL document CHEMBL1143773, “Synthesis and studies on antidepressant and anticonvulsant activities of some 3-(2-furyl)-pyrazoline derivatives” (Eur J Med Chem, 2007).

Data set [1] concerns Mus musculus. Nature of the data set: Anticonvulsant activity in Albino mouse at 30 mg/kg, ip after 4 hrs by MES test. It counts as functional, organism-based. Also noted: dose 30 mg/kg. In a few lines: (§1)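 Phase I protocol of the NINCDS antiepileptic drug development programme in albino mice, covering MES, subcutaneous pentylenetetrazole (metrazol) and rotarod neurotoxicity. Doses were 30, 100 and 300 mg/kg, read at 1/2 h and 4 h. One animal per dose and time point, scored as 0/1 (no activity) or 1/1 (noticeable activity).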

For data set [2], the system named is Mus musculus. The experiment in a line: Anticonvulsant activity in Albino mouse by MES test at 30mg/kg, ip after 30 mins. It counts as functional, organism-based. In a few lines: as §1
Data set [3] deals with Mus musculus. The experiment in a line: Antidepressant activity in Albino mouse assessed as duration of immobility at 10 mg/kg, ip by forced-swimming test. It counts as functional. Particulars: route intraperitoneal. In a few lines: (§2)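 Porsolt forced-swim test in albino mice. Drug given ip at 0.5 ml/20 g body weight, 1 h before testing. Controls received 1% aqueous Tween 80. Each mouse was placed singly in a water-filled Plexiglas cylinder for 6 min. Immobility (floating upright with only slight movements to stay afloat) was timed over the last 4 min.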

Data set [4] concerns Mus musculus. The experiment in a line: Anticonvulsant activity against metrazole-induced seizures in Albino mouse at 300 mg/kg, ip after 4 hrs by scMet assay. It counts as functional, organism-based. Set-up: dose 300 mg/kg. In a few lines: as §1
The test system of data set [5] is Mus musculus. The experiment in a line: Anticonvulsant activity against metrazole-induced seizures in Albino mouse at 30 mg/kg, ip after 4 hrs by scMet. It counts as functional, organism-based. Set-up: dose 30 mg/kg. In a few lines: as §1
Data set [6] has as its system Mus musculus. Nature of the data set: Neurotoxicity in Albino mouse at 100 mg/kg, ip after 4 hrs by RotaRod test. Particulars: in vivo. It counts as toxicity, organism-based. Also noted: dose 100 mg/kg, route intraperitoneal. In a few lines: as §1
In data set [7] the test system is Mus musculus. The experiment in a line: Neurotoxicity in Albino mouse at 300 mg/kg, ip after 30 mins by RotaRod test. It counts as toxicity, organism-based. Also noted: dose 300 mg/kg, route intraperitoneal. The note with it: in vivo, 0.5 h. In a few lines:
as §1

The test system of data set [8] is Mus musculus. The experiment in a line: Anticonvulsant activity in Albino mouse at 100 mg/kg, ip after 4 hrs by MES test. It counts as functional, organism-based. Also noted: dose 100 mg/kg. In a few lines:
as §1

In data set [9] the test system is Mus musculus. Nature of the data set: Antidepressant activity in Albino mouse assessed as duration of immobility at 10 mg/kg, ip by forced-swimming test relative to control. Particulars: route intraperitoneal. It counts as functional. In a few lines:
as §2

Data set [10] concerns Mus musculus. Nature of the data set: Anticonvulsant activity in Albino mouse by MES test at 100 mg/kg, ip after 30 mins. It counts as functional, organism-based. Set-up: dose 100 mg/kg. In a few lines: as §1
For data set [11], the system named is Mus musculus. Nature of the data set: Neurotoxicity in Albino mouse at 100 mg/kg, ip after 30 mins by RotaRod test. It counts as toxicity, organism-based. Also noted: dose 100 mg/kg, route intraperitoneal. Particulars: in vivo, 0.5 h. In a few lines:
as §1

The subject of data set [12] is Mus musculus. Nature of the data set: Anticonvulsant activity against metrazole-induced seizures in Albino mouse at 100 mg/kg, ip after 4 hrs by scMet assay. It counts as functional, organism-based. Also noted: dose 100 mg/kg. In a few lines:
as §1

Data set [13] has as its system Mus musculus. The experiment in a line: Neurotoxicity in Albino mouse at 300 mg/kg, ip after 4 hrs by RotaRod test. It counts as toxicity, organism-based. Particulars: in vivo. Set-up: dose 300 mg/kg, route intraperitoneal. In a few lines: as §1
The test system of data set [14] is Mus musculus. Nature of the data set: Anticonvulsant activity in Albino mouse at 300 mg/kg, ip after 4 hrs by MES test. It counts as functional, organism-based. Set-up: dose 300 mg/kg. In a few lines: as §1
Data set [15] relates to Mus musculus. The experiment in a line: Anticonvulsant activity against metrazole-induced seizures in Albino mouse at 30 mg/kg, ip after 30 mins by scMet assay. It counts as functional, organism-based. Also noted: dose 30 mg/kg. In a few lines: as §1
Data set [16] relates to Mus musculus. Nature of the data set: Anticonvulsant activity in Albino mouse by MES test at 300 mg/kg, ip after 30 mins. It counts as functional, organism-based. Also noted: dose 300 mg/kg. In a few lines: as §1
Data set [17] relates to Mus musculus. The experiment in a line: Anticonvulsant activity against metrazole-induced seizures in Albino mouse at 100 mg/kg, ip after 30 mins by scMet assay. It counts as functional, organism-based. Also noted: dose 100 mg/kg. In a few lines: as §1
For data set [18], the system named is Mus musculus. Nature of the data set: Anticonvulsant activity against metrazole-induced seizures in Albino mouse at 300 mg/kg, ip after 30 mins by scMet assay. Set-up: dose 300 mg/kg. It counts as functional, organism-based. In a few lines: as §1
For data set [19], the system named is Mus musculus. The experiment in a line: Neurotoxicity in Albino mouse at 30 mg/kg, ip after 4 hrs by RotaRod test. Set-up: dose 30 mg/kg, route intraperitoneal. It counts as toxicity, organism-based. Particulars: in vivo. In a few lines: as §1
The subject of data set [20] is Mus musculus. The experiment in a line: Neurotoxicity in Albino mouse at 30 mg/kg, ip after 30 mins by RotaRod test. It counts as toxicity, organism-based. Set-up: dose 30 mg/kg, route intraperitoneal. Particulars: in vivo, 0.5 h. In a few lines:
as §1

Each structure is given as a SMILES string. Activity calls are given as the source filed them. The calls are words filed in the database; no cut-off is given here.

Take `NC(=S)N1N=C(c2ccco2)CC1c1ccco1` (stereo not given): the outcome in the data set with Mus musculus [1], in the data set with Mus musculus [2], in the data set with Mus musculus [4], in the data set with Mus musculus [5], with Mus musculus [8] and with Mus musculus [10] was inactive. Moreover, the outcome in the data set on Mus musculus [12] and with Mus musculus [16] was inactive. In addition, the Activity in the data set with Mus musculus [3] is reported as 182 s; in the data set with Mus musculus [6], “Not Active”; in the data set with Mus musculus [7] it was “Not Active”; in the data set with Mus musculus [9] it was -13.33%; with Mus musculus [11], “Not Active”; in the data set on Mus musculus [13], “Not Active”. In addition, the Activity result in the data set with Mus musculus [19] and in the data set on Mus musculus [20] was “Not Active” throughout. Moreover, the result with Mus musculus [14], with Mus musculus [15], in the data set on Mus musculus [17] and in the data set with Mus musculus [18] was Active.
